In brackets after ≈: the same amount, converted by molar mass. Activity calls are given as the source filed them. The calls are words filed in the database; no cut-off is given here.
Assays:
Staphylococcus aureus [1] = experiment: Antimicrobial activity against Staphylococcus aureus assessed as microbial growth inhibition; format: functional
Staphylococcus aureus [2] = experiment: Antibacterial activity against methicillin/ceftriaxone/meropenem-resistant Staphylococcus aureus NRS10192 clinical isolate assessed as bacterial growth inhibition incubated for 16 to 18 hrs by CLSI based antibiotic susceptibility testing method; format: functional; settings: time 16-18 hrs
Method in brief: (§1)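 Broth microdilution in cation-adjusted Mueller-Hinton broth. Compounds were tested at […], with levofloxacin as reference and medium-only controls. Plates were incubated at 37 °C for 16-18 h. MIC was the lowest concentration with no visible growth; three independent determinations, each in duplicate.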

Staphylococcus aureus [3] = experiment: Antibacterial activity against methicillin/ceftriaxone/meropenem-resistant Staphylococcus aureus NRS10129 clinical isolate assessed as bacterial growth inhibition incubated for 16 to 18 hrs by CLSI based antibiotic susceptibility testing method; format: functional; settings: time 16-18 hrs; method in brief: as §1
Staphylococcus aureus [4] = experiment: Antibacterial activity against methicillin/ceftriaxone/meropenem/vancomycin/teicoplanin-resistant Staphylococcus aureus VRS4 clinical isolate assessed as bacterial growth inhibition incubated for 16 to 18 hrs by CLSI based antibiotic susceptibility testing method; format: functional; settings: time 16-18 hrs; method in brief: as §1
[5] = test system: Mycobacterium tuberculosis; experiment: Antimycobacterial activity against Mycobacterium tuberculosis H37Rv ATCC 27294 assessed as bacterial growth inhibition incubated for 7 days by resazurin dye based broth microdilution method; format: functional; settings: H37Rv ATCC 27294, 168 h, time 7 day
Method in brief: (§2)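 Broth microdilution in Middlebrook 7H9 with 10% ADC-Tween-80 (0.2% glycerol, 0.05% Tween-80), inoculum ~10⁶ cfu/mL. Compounds came from 10 mg/mL DMSO stocks and were tested as two-fold serial dilutions at 37 °C, 7 days for M. tuberculosis H37Rv and 72 h for NTM. Growth was read visually with PrestoBlue resazurin dye; MIC was the lowest concentration preventing growth. Triplicate determinations, each in duplicate.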

[6] = Selectivity index, ratio of CC50 for African green monkey Vero cells to MIC for Staphylococcus aureus ATCC 29213; format: toxicity, cell-based; settings: read-out: Selectivity Index
Pseudomonas aeruginosa = experiment: Antibacterial activity against Pseudomonas aeruginosa ATCC 27853 assessed as bacterial growth inhibition incubated for 16 to 18 hrs by CLSI based antibiotic susceptibility testing method; format: functional, organism-based; settings: time 16-18 hrs; method in brief: as §1
Acinetobacter baumannii = experiment: Antibacterial activity against Acinetobacter baumannii BAA 1605 assessed as bacterial growth inhibition incubated for 16 to 18 hrs by CLSI based antibiotic susceptibility testing method; format: functional, organism-based; settings: time 16-18 hrs; method in brief: as §1
Staphylococcus aureus [7] = experiment: Antibacterial activity against methicillin/ceftriaxone/meropenem-resistant Staphylococcus aureus NRS10198 clinical isolate assessed as bacterial growth inhibition incubated for 16 to 18 hrs by CLSI based antibiotic susceptibility testing method; format: functional; settings: time 16-18 hrs; method in brief: as §1
Staphylococcus aureus [8] = experiment: Antibacterial activity against methicillin/ceftriaxone/meropenem-resistant Staphylococcus aureus NRS10193 clinical isolate assessed as bacterial growth inhibition incubated for 16 to 18 hrs by CLSI based antibiotic susceptibility testing method; format: functional; settings: time 16-18 hrs; method in brief: as §1
Staphylococcus aureus [9] = experiment: Antibacterial activity against methicillin/ceftriaxone/meropenem-resistant Staphylococcus aureus NRS10191 clinical isolate assessed as bacterial growth inhibition incubated for 16 to 18 hrs by CLSI based antibiotic susceptibility testing method; format: functional; settings: time 16-18 hrs; method in brief: as §1
[10] = Cytotoxicity against African green monkey Vero cells by MTT assay; format: toxicity, cell-based; settings: chlorocebus sabaeus
Method in brief: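 Vero cells were seeded at ~10³ per well at 37 °C, 5% CO2. After 24 h, compounds were added at 5-100 mg/L for 72 h. […] was added for 4 h, formazan was dissolved in DMSO and read at 540 nm. CC50 was taken as the lowest concentration reducing viability by 50%; doxorubicin was the positive control; triplicate.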

Staphylococcus aureus [11] = experiment: Antibacterial activity against methicillin/ceftriaxone/meropenem-resistant Staphylococcus aureus NRS10186 clinical isolate assessed as bacterial growth inhibition incubated for 16 to 18 hrs by CLSI based antibiotic susceptibility testing method; format: functional; settings: time 16-18 hrs; method in brief: as §1
Escherichia coli = experiment: Antibacterial activity against Escherichia coli ATCC 25922 assessed as bacterial growth inhibition incubated for 16 to 18 hrs by CLSI based antibiotic susceptibility testing method; format: functional, organism-based; settings: time 16-18 hrs; method in brief: as §1
Staphylococcus aureus [12] = experiment: Antibacterial activity against methicillin/ceftriaxone/meropenem/gentamycin/vancomycin/teicoplanin-resistant Staphylococcus aureus VRS1 clinical isolate assessed as bacterial growth inhibition incubated for 16 to 18 hrs by CLSI based antibiotic susceptibility testing method; format: functional; settings: time 16-18 hrs; method in brief: as §1
Klebsiella pneumoniae = experiment: Antibacterial activity against Klebsiella pneumoniae BAA 1705 assessed as bacterial growth inhibition incubated for 16 to 18 hrs by CLSI based antibiotic susceptibility testing method; format: functional, organism-based; settings: time 16-18 hrs; method in brief: as §1
Staphylococcus aureus [13] = experiment: Antibacterial activity against methicillin-sensitive Staphylococcus aureus ATCC 29213 clinical isolate assessed as bacterial growth inhibition incubated for 16 to 18 hrs by CLSI based antibiotic susceptibility testing method; format: functional; settings: time 16-18 hrs; method in brief: as §1
Mycobacteroides chelonae = experiment: Antimycobacterial activity against Mycobacteroides chelonae ATCC 35752 assessed as bacterial growth inhibition incubated for 72 hrs by resazurin dye based broth microdilution method; format: functional, organism-based; method in brief: as §2
Staphylococcus aureus [14] = experiment: Antibacterial activity against methicillin/ceftriaxone-resistant Staphylococcus aureus NRS10194 clinical isolate assessed as bacterial growth inhibition incubated for 16 to 18 hrs by CLSI based antibiotic susceptibility testing method; format: functional; settings: time 16-18 hrs; method in brief: as §1
Staphylococcus aureus [15] = experiment: Antibacterial activity against Staphylococcus aureus ATCC 29213 assessed as bacterial growth inhibition incubated for 16 to 18 hrs by CLSI based antibiotic susceptibility testing method; format: functional; settings: time 16-18 hrs; method in brief: as §1
Staphylococcus aureus [16] = experiment: Antibacterial activity against methicillin/ceftriaxone/meropenem/gentamycin/linezolid-resistant Staphylococcus aureus NRS10100 clinical isolate assessed as bacterial growth inhibition incubated for 16 to 18 hrs by CLSI based antibiotic susceptibility testing method; format: functional; settings: time 16-18 hrs; method in brief: as §1
Staphylococcus aureus [17] = experiment: Antibacterial activity against methicillin/ceftriaxone/meropenem/gentamycin/linezolid-resistant Staphylococcus aureus NRS10119 clinical isolate assessed as bacterial growth inhibition incubated for 16 to 18 hrs by CLSI based antibiotic susceptibility testing method; format: functional; settings: time 16-18 hrs; method in brief: as §1
Staphylococcus aureus [18] = experiment: Antibacterial activity against methicillin/ceftriaxone/meropenem/vancomycin/teicoplanin-resistant Staphylococcus aureus VRS12 clinical isolate assessed as bacterial growth inhibition incubated for 16 to 18 hrs by CLSI based antibiotic susceptibility testing method; format: functional; settings: time 16-18 hrs; method in brief: as §1
[19] = test system: Mycolicibacterium fortuitum; experiment: Antimycobacterial activity against Mycobacterium fortuitum ATCC 6841 assessed as bacterial growth inhibition incubated for 72 hrs by resazurin dye based broth microdilution method; format: functional, organism-based; method in brief: as §2
[20] = test system: Mycobacteroides abscessus; experiment: Antimycobacterial activity against Mycobacterium abscessus ATCC 19977 assessed as bacterial growth inhibition incubated for 72 hrs by resazurin dye based broth microdilution method; format: functional, organism-based; method in brief: as §2
Staphylococcus aureus [21] = experiment: Antimicrobial activity against methicillin-resistant Staphylococcus aureus assessed as microbial growth inhibition by NCCLS based assay; format: functional
Staphylococcus aureus [22] = experiment: Bactericidal activity against Staphylococcus aureus ATCC 29213 assessed as reduction in remnant bacterial cells measured for 24 hrs by time-kill assay; format: functional, organism-based
Method in brief: (§3)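 Time-kill assay: S. aureus ATCC 29213 at ~10⁶ cfu/mL in MHB, exposed to 1X and 10X MIC at 37 °C, in triplicate. Samples taken at 0, 1, 6 and 24 h were serially diluted in PBS and plated on TSA for 18-20 h at 37 °C. Surviving cfu/mL were counted against untreated controls.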

Staphylococcus aureus [23] = experiment: Bactericidal activity against Staphylococcus aureus ATCC 29213 assessed as reduction in remnant bacterial cells at 10 times MIC measured for 24 hrs by time-kill assay; format: functional; method in brief: as §3

| Compound | MIC (Staphylococcus aureus [1]) [µg/mL] | MIC (Staphylococcus aureus [2]) [µg/mL] | MIC (Staphylococcus aureus [3]) [µg/mL] | MIC (Staphylococcus aureus [4]) [µg/mL] | MIC [5] [µg/mL] | selectivity ratio [6] | growth inhibition (GI) (Pseudomonas aeruginosa) | growth inhibition (GI) (Acinetobacter baumannii) | MIC (Staphylococcus aureus [7]) [µg/mL] | MIC (Staphylococcus aureus [8]) [µg/mL] | MIC (Staphylococcus aureus [9]) [µg/mL] | CC50 [10] [µg/mL] | MIC (Staphylococcus aureus [11]) [µg/mL] | growth inhibition (GI) (Escherichia coli) | MIC (Staphylococcus aureus [12]) [µg/mL] | growth inhibition (GI) (Klebsiella pneumoniae) | MIC (Staphylococcus aureus [13]) [µg/mL] | growth inhibition (GI) (Mycobacteroides chelonae) | MIC (Staphylococcus aureus [14]) [µg/mL] | MIC (Staphylococcus aureus [15]) [µg/mL] | further results |
| --- | --- | --- | --- | --- | --- | --- | --- | --- | --- | --- | --- | --- | --- | --- | --- | --- | --- | --- | --- | --- | --- |
| CCCOC(=O)c1ccc2sc(NC(=S)N[C@@H]3O[C@H](COC(C)=O)[C@@H](OC(C)=O)[C@H](OC(C)=O)[C@H]3OC(C)=O)nc2c1 | 0.78 (≈ 1.25 µM) | – | – | – | – | – | – | – | – | – | – | – | – | – | – | – | – | – | – | – | – |
| CCCCCc1nnc(NC(=S)NS(=O)(=O)c2ccc(C)cc2)s1 | 0.78 (≈ 2.03 µM) | – | – | – | – | – | – | – | – | – | – | – | – | – | – | – | – | – | – | – | – |
| O=C(CN1C(=O)c2cccc3cccc(c23)C1=O)N1CCC(NC(=S)NC2CCCCCC2)CC1 | – | 0.25 (≈ 0.507 µM) | 0.25 (≈ 0.507 µM) | 0.25 (≈ 0.507 µM) | > 64 | > 400 | inactive | inactive | 0.25 (≈ 0.507 µM) | 0.25 (≈ 0.507 µM) | 0.25 (≈ 0.507 µM) | > 100 | 0.25 (≈ 0.507 µM) | inactive | 0.25 (≈ 0.507 µM) | inactive | 0.25 (≈ 0.507 µM) | inactive | 0.25 (≈ 0.507 µM) | 0.25 (≈ 0.507 µM) | MIC (Staphylococcus aureus [16]): 0.25 µg/mL (≈ 0.507 µM); MIC (Staphylococcus aureus [17]): 0.25 µg/mL (≈ 0.507 µM); MIC (Staphylococcus aureus [18]): 0.25 µg/mL (≈ 0.507 µM); growth inhibition (GI) [19]: inactive; growth inhibition (GI) [20]: inactive |
| CCNc1ccc2c3c(cccc13)C(=O)N(CC(O)Cn1c([N+](=O)[O-])cnc1C)C2=O (stereo not drawn) | – | – | – | – | – | – | – | – | – | – | – | – | – | – | – | – | – | – | – | – | MIC (Staphylococcus aureus [21]): 40 µM (≈ 16.9 µg/mL) |
| O=C(CN1C(=O)c2cccc3cccc(c23)C1=O)N1CCC(NC(=S)NC2CCCC2)CC1 | – | 0.06 (≈ 0.129 µM) | 0.06 (≈ 0.129 µM) | 0.06 (≈ 0.129 µM) | > 64 | > 3200 | inactive | inactive | 0.06 (≈ 0.129 µM) | 0.06 (≈ 0.129 µM) | 0.06 (≈ 0.129 µM) | > 100 | 0.06 (≈ 0.129 µM) | inactive | 0.06 (≈ 0.129 µM) | inactive | 0.06 (≈ 0.129 µM) | inactive | 0.06 (≈ 0.129 µM) | 0.031 (≈ 0.0667 µM) | Activity (Staphylococcus aureus [22]): Dose-Dependent Effect; MIC (Staphylococcus aureus [16]): 0.06 µg/mL (≈ 0.129 µM); MIC (Staphylococcus aureus [17]): 0.06 µg/mL (≈ 0.129 µM); Activity (Staphylococcus aureus [23]): ~5 log10CFU/ml; MIC (Staphylococcus aureus [18]): 0.06 µg/mL (≈ 0.129 µM); growth inhibition (GI) [19]: inactive; growth inhibition (GI) [20]: inactive |

Source: ChEMBL document CHEMBL5385966, “Synthesis and biological evaluation of new naphthalimide-thiourea derivatives as potent antimicrobial agents active against multidrug-resistant Staphylococcus aureus and Mycobacterium tuberculosis” (RSC Med Chem, 2024)
